This is an account of results in ChEMBL document CHEMBL3763092, “Design and synthesis of pyrrolobenzodiazepine-gallic hybrid agents as p53-dependent and -independent apoptogenic signaling in melanoma cells” (Eur J Med Chem, 2016).

Data set [1] has as its system A-375. Kind of data set: Induction of apoptosis in human A375 cells expressing p53 wild type assessed as increase in cleaved caspase-3 levels at 0.5 uM after 24 hrs by western blot analysis. The class given is functional, cell-based. The gist of the method:
(§1)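 A375 cells were exposed to 0.5 µM for 24 h, and lysates were immunoblotted with specific antibodies (p53, Cdc25c, p-Chk1, Bcl-xL, PARP, caspase-3). GAPDH served as loading control. Three independent experiments.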

Data set [2] deals with A-375. The experiment in a line: Effect on cell cycle distribution in human A375 cells expressing p53 wild type assessed as number of cells at S-phase at 0.5 uM after 24 hrs by FACS analysis (reference value: 13.8 %). The class given is functional. A general note: In flow cytometry, cells or beads pass a laser one at a time.
The test system of a further data set is B16. The experiment in a line: Induction of apoptosis in mouse B16 cells at 0.5 uM after 24 hrs by FITC-annexin V/PI staining based fluorescence microscopy. The class given is functional, cell-based. The gist of the method: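 B16 cells were seeded on coverslips at 3 × 10^5 per well, allowed to attach for 24 h, then exposed to 0.5 µM for 24 h. After PBS washes, cells were stained with annexin V-FITC and PI (plus Hoechst33258) for at least 15 min at RT in the dark and viewed by fluorescence microscopy.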

In data set [3] the test system is A-375. Kind of data set: Effect on cell cycle distribution in human A375 cells expressing p53 wild type assessed as number of cells at subG1 phase at 0.5 uM after 24 hrs by FACS analysis (reference value: 1 %). It counts as functional.
The next data set relates to Mus musculus. The experiment in a line: Toxicity in ICR mouse xenografted with mouse B16 cells assessed as change in body weight at 2 to 4 mg/kg, iv. The class given is organism-based. The settings on record: in vivo. The gist of the method:
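Female ICR mice, seven weeks old, inoculated s.c. in the footpad with 1 × 10^6 B16 cells in 20 µl PBS. Once tumors reached a mean diameter of 4-7 mm (day 0), mice were randomized into groups of three and dosed i.v. at 0, 2, 4 mg/kg. Two perpendicular tumor diameters and body weight were taken at least 3 times weekly. T/C% was calculated from relative tumor volume; body weight is expressed as % of day 0. Statistics by t-test.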

Data set [4] deals with RPMI-7951. The experiment in a line: Induction of apoptosis in human RPMI7951 cells expressing p53 mutant assessed as PARP cleavage at 0.5 uM after 24 hrs by western blot analysis. The class given is functional, cell-based. Background: In western blotting, separated proteins are transferred to a membrane and probed.
For data set [5], the system named is A-375. The experiment in a line: Increase in Chk1 phosphorylation in human A375 cells expressing p53 wild type at 0.5 uM after 24 hrs by western blot analysis. The class given is functional, cell-based. Summed up: as §1
The nature of data set [6]: Cytotoxicity against human fibroblast cells expressing p53 wild type assessed as cell viability at 1 uM after 24 hrs by MTT assay. It counts as cell-based. The settings on record: read-out: Activity. Summed up: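 Cells were exposed to compound at 1 µM for 24 h, then growth and viability were read by MTT assay. Media: A375 in DMEM; RPMI7951 and MCF-7 in MEM; A549 in RPMI1640; H1299 in DMEM-F12; all with 10% FCS and penicillin/streptomycin, at 37 °C and 5% CO2. Fibroblasts came from adult foreskin. DMSO stocks were 10 mM.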
A general note: Tetrazolium assays rely on reduction of a dye to a coloured formazan, in cell work by metabolically active cells.

Data set [7] relates to A-375. Kind of data set: Induction of apoptosis in human A375 cells expressing p53 wild type assessed as increase in p53 levels at 0.5 uM after 24 hrs by western blot analysis. The class given is functional, cell-based. The gist of the method: as §1
Data set [8] concerns A-375. Kind of data set: Cytotoxicity against human A375 cells expressing p53 wild type assessed as colony formation at 0.5 uM after 10 days by SRB assay. The class given is functional, cell-based. The gist of the method:
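Cells were seeded at 100 per well and treated from the second day. Medium containing 0.5 µM agent was renewed every 3 days. After 10 days of treatment, colonies were stained with SRB and photographed. Three independent experiments.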

In data set [9] the test system is A-375. Kind of data set: Induction of apoptosis in human A375 cells expressing p53 wild type assessed as lysosomal H+ concentration at 0.5 uM after 24 and 48 hrs by flow cytometric analysis. It counts as functional, cell-based. The gist of the method:
(§2)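 Cells were loaded with LysoTracker Green (75 nM) for 15 min at 37 °C before treatment with 0.5 µM for the indicated times. After washing, mean fluorescence was quantified by flow cytometry. For p53 knockdown, A375 cells (6 × 10^4/well, antibiotic-free DMEM) were transfected with 30 nM tp53 siRNA or non-target siRNA using Lipofectamine RNAiMAX and harvested at 24 h.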

The test system of data set [10] is RPMI-7951. Kind of data set: Induction of apoptosis in human RPMI7951 cells expressing p53 mutant assessed as increased release of cytochrome c to cytosol at 0.5 uM by immunofluorescent staining analysis. The class given is functional, cell-based. Summed up: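 RPMI7951 cells on coverslips (1 × 10^4) were treated with 0.5 µM for 24 h. Immunofluorescence steps: fixation in 4% formaldehyde, permeabilization with 0.5% Triton X-100, blocking with 5% BSA. Primary antibodies: rabbit anti-cathepsin D and mouse anti-LAMP-1 at 1:500, cytochrome c and COX IV at 1:1000, 1 h at RT. Secondary antibodies for 30 min. DAPI counterstain.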

In data set [11] the test system is A-375. The experiment in a line: Induction of apoptosis in human A375 cells transfected with siRNA p53 assessed as decrease in lysosomal H+ concentration at 0.5 uM after 24 and 48 hrs by flow cytometric analysis. It counts as functional, cell-based. Summed up: as §2

Active and inactive are the calls of the source. The rule behind the calls is not given here.

As for `COc1cc2c(cc1OCCCCOc1cc(OC)c(OC)c(OC)c1)N=C[C@@H]1CCCN1C2=O`, the outcome with A-375 [1], in the data set on B16, in the data set on RPMI-7951 [4], in the data set on A-375 [5], with A-375 [7] and with RPMI-7951 [10] was Active. In the data set on A-375 [11], the result was Active. In addition, the Activity in the data set with A-375 [2] is listed as 47.9%; with A-375 [3] it was 15.8%; in the data set with Mus musculus it was “Non-toxic”. Also, the viability at 24 h, 1 µM in data set [6] was found to be 109%. Further, the inhibition result in the data set with A-375 [8] was “Active”. For the same molecule, the outcome with A-375 [9] was inactive.
